Results: ChEMBL document CHEMBL5512642, “Novel triterpenoid pyrones, phthalimides and phthalates are selectively cytotoxic in CCRF-CEM cancer cells - Synthesis, potency, and mitochondrial mechanism of action” (Eur J Med Chem, 2024)
The source made the active and inactive calls. The rule behind the calls is not given here.

Columns and labels:
HCT-116 = assay: Cytotoxicity against human HCT-116 cells assessed as reduction in cell viability incubated for 72 hrs by MTS assay; assay type: functional, cell-based; conditions: HCT-116, 72 h
[1] = Metabolic stability in human liver microsomes assessed as compound remaining at measured at 15 mins in presence of NADPH by RF-MS analysis; assay type: ADME, Microsome; conditions: read-out: Stability
Procedure, shortened: (§1)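 Human liver microsomes with NADPH cofactor to assess phase I oxidation. Compound remaining sampled at 15, 30 and 60 min; intrinsic clearance derived and categorized. Run in triplicate.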

CCRF-CEM [2] = assay: Induction of apoptosis in human CCRF-CEM cells assessed as necrotic cells at 5 time IC50 incubated for 24 hrs by Annexin V and propidium iodide staining based flow cytometry analysis (reference value: 0.; assay type: functional
U2OS = assay: Cytotoxicity against human U2OS cells assessed as reduction in cell viability incubated for 72 hrs by MTS assay; assay type: functional, cell-based
[3] = Cytotoxicity against human MRC5 cells assessed as reduction in cell viability incubated for 72 hrs by MTS assay; assay type: toxicity, cell-based
CCRF-CEM [4] = assay: Induction of apoptosis in human CCRF-CEM cells assessed as reduction in Bcl-XL expression at 5 time of IC50 incubated for 24 hrs by Western blot analysis; assay type: functional, cell-based
Procedure, shortened: (§2)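 Lysate 20 µg protein per lane on SDS-PAGE, transferred to nitrocellulose, blocked in 5% BSA/TBS-Tween. Probed overnight at 4 °C with anti-caspase-3, Bcl-2, Bcl-XL, β-actin, then HRP secondary 1 h. ECL chemiluminescence detection.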

CEM-DNR = assay: Cytotoxicity against human CEM-DNR cells assessed as reduction in cell viability incubated for 72 hrs by MTS assay; assay type: functional, cell-based
[5] = Stability in human plasma assessed as compound remaining measured 120 mins by RF-MS analysis; assay type: ADME, cell-free; conditions: read-out: Stability
Procedure, shortened: (§3)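 Compounds incubated in human plasma in vitro for up to 2 h. Percent remaining sampled at 15, 30, 60 and 120 min. Run in triplicate.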

[6] = Apparent permeability of the compound in human Caco-2 cells; assay type: ADME, cell-based
Procedure, shortened: (§4)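 Caco-2 and MDCK-MDR1 monolayers; transport measured in both directions, apical→basolateral and basolateral→apical. Efflux ratio taken from the two directions; ER > 2 counted as active efflux. Compound recovery reported. Cell-based permeability runs done in duplicate.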

[7] = Metabolic stability in human liver microsomes assessed as compound remaining at measured at 60 mins in presence of NADPH by RF-MS analysis; assay type: ADME, Microsome; conditions: read-out: Stability; procedure, shortened: as §1
[8] = Apparent permeability of the compound in MDCK-MDR1 cells at 10 uM incubated for 1 hr by RF-MS analysis; assay type: ADME, cell-based, Canis lupus familiaris; conditions: dog; procedure, shortened: as §4
[9] = Stability in human plasma assessed as compound remaining measured 60 mins by RF-MS analysis; assay type: ADME, cell-free; conditions: read-out: Stability; procedure, shortened: as §3
CCRF-CEM [10] = assay: Induction of apoptosis in human CCRF-CEM cells assessed as viable cells at 1 time IC50 incubated for 24 hrs by Annexin V and propidium iodide staining based flow cytometry analysis (reference value: 98%); assay type: functional
HCT 116 TP53(-/-) = assay: Cytotoxicity against human HCT116-p53-null cells assessed as reduction in cell viability incubated for 72 hrs by MTS assay; assay type: functional, cell-based
[11] = Cytotoxicity against human BJ cells assessed as reduction in cell viability incubated for 72 hrs by MTS assay; assay type: toxicity, cell-based
[12] = Apparent permeability of the compound across apical to basolateral side in human Caco-2 cells assessed as compound recovery; assay type: ADME, cell-based; conditions: read-out: Activity; procedure, shortened: as §4
CCRF-CEM [13] = assay: Induction of apoptosis in human CCRF-CEM cells assessed as reduction in Bcl-2 expression at 5 time of IC50 incubated for 24 hrs by Western blot analysis; assay type: functional, cell-based; procedure, shortened: as §2
CCRF-CEM [14] = assay: Cytotoxicity against human CCRF-CEM cells assessed as reduction in cell viability incubated for 72 hrs by MTS assay; assay type: functional, cell-based
CCRF-CEM [15] = assay: Induction of apoptosis in human CCRF-CEM cells assessed as necrotic cells at 1 time IC50 incubated for 24 hrs by Annexin V and propidium iodide staining based flow cytometry analysis (reference value: 0.1%); assay type: functional
CCRF-CEM [16] = assay: Induction of apoptosis in human CCRF-CEM cells assessed as reduction in caspase-3 expression at 5 time of IC50 incubated for 24 hrs by Western blot analysis; assay type: functional, cell-based; procedure, shortened: as §2
[17] = Cytotoxicity against human K562-Tax cells assessed as reduction in cell viability incubated for 72 hrs by MTS assay; assay type: functional, cell-based
CCRF-CEM [18] = assay: Induction of mitochondrial membrane potential loss in human CCRF-CEM cells assessed as cells with depolarized mitochondria (P2 gate) by measuring green fluorescence intensity at 1 time IC50 incubated for 24 hrs by JC-1 staining based flow cytometry (reference value: 2.1%)
[19] = Plasma protein binding in human assessed as fraction bound at 10 uM by rapid equilibrium dialysis based RF-MS analysis; assay type: ADME, cell-free; conditions: read-out: PPB (converted)
Procedure, shortened: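 Human plasma protein binding measured by equilibrium dialysis and reported as percent fraction bound. Run in triplicate.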

CCRF-CEM [20] = assay: Induction of apoptosis in human CCRF-CEM cells assessed as late apoptotic cells at 5 time IC50 incubated for 24 hrs by Annexin V and propidium iodide staining based flow cytometry analysis (reference value: 0.5%); assay type: functional
CCRF-CEM [21] = assay: Induction of apoptosis in human CCRF-CEM cells assessed as late apoptotic cells at 1 time IC50 incubated for 24 hrs by Annexin V and propidium iodide staining based flow cytometry analysis (reference value: 0.5%); assay type: functional
CCRF-CEM [22] = assay: Induction of mitochondrial membrane potential loss in human CCRF-CEM cells assessed as cells with depolarized mitochondria (P2 gate) by measuring green fluorescence intensity at 5 time IC50 incubated for 24 hrs by JC-1 staining based flow cytometry (reference value: 2.1%)
A549 = assay: Cytotoxicity against human A549 cells assessed as reduction in cell viability incubated for 72 hrs by MTS assay; assay type: functional, cell-based; conditions: A549, 72 h
K562 = assay: Cytotoxicity against human K562 cells assessed as reduction in cell viability incubated for 72 hrs by MTS assay; assay type: functional, cell-based; conditions: K562, 72 h
CCRF-CEM [23] = assay: Induction of apoptosis in human CCRF-CEM cells assessed as early apoptotic cells at 1 time IC50 incubated for 24 hrs by Annexin V and propidium iodide staining based flow cytometry analysis (reference value: 1.4%); assay type: functional
CCRF-CEM [24] = assay: Induction of apoptosis in human CCRF-CEM cells assessed as viable cells at 5 time IC50 incubated for 24 hrs by Annexin V and propidium iodide staining based flow cytometry analysis (reference value: 98%); assay type: functional
[25] = Stability in human plasma assessed as compound remaining measured 30 mins by RF-MS analysis; assay type: ADME, cell-free; conditions: read-out: Stability; procedure, shortened: as §3
CCRF-CEM [26] = assay: Induction of apoptosis in human CCRF-CEM cells assessed as early apoptotic cells at 5 time IC50 incubated for 24 hrs by Annexin V and propidium iodide staining based flow cytometry analysis (reference value: 1.4%); assay type: functional
[27] = Apparent permeability of the compound across apical to basolateral side in MDCK-MDR1 cells assessed as compound recovery at 10 uM incubated for 1 hr by RF-MS analysis; assay type: ADME, cell-based, Canis lupus familiaris; conditions: dog, read-out: Activity; procedure, shortened: as §4
[28] = Stability in human plasma assessed as compound remaining measured 15 mins by RF-MS analysis; assay type: ADME, cell-free; conditions: read-out: Stability; procedure, shortened: as §3
[29] = Metabolic stability in human liver microsomes assessed as compound remaining at measured at 30 mins in presence of NADPH by RF-MS analysis; assay type: ADME, Microsome; conditions: read-out: Stability; procedure, shortened: as §1
CCRF-CEM [30] = assay: Antimitotic activity against human CCRF-CEM cells assessed as decrease in cell division at 5 times of IC50; assay type: functional, cell-based
Procedure, shortened: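 Mitotic fraction scored with the pH3 Ser10 marker and DNA synthesis with BrdU incorporation. For transcription, cells received a short BrU pulse after the 24 h pre-incubation. Read by flow cytometry against untreated cells.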

[31] = Efflux ratio of apparent permeability across basolateral to apical side over apical to basolateral side in MDCK-MDR1 cells; assay type: ADME, cell-based, Canis lupus familiaris; conditions: dog; procedure, shortened: as §4
[32] = Efflux ratio of apparent permeability across basolateral to apical side over apical to basolateral side in human Caco-2 cells; assay type: ADME, cell-based; procedure, shortened: as §4

remaining at 0.25 h [1]	remaining at 2 h [5]	Papp [6]	remaining at 1 h [7]	Papp at 1 h, 10 µM [8]	remaining at 1 h [9]	recovery [12]	SMILES	IC50 (HCT-116)	Activity (CCRF-CEM [2])	IC50 (U2OS)	IC50 at 72 h [3]	Activity (CCRF-CEM [4])	IC50 (CEM-DNR)	Activity (CCRF-CEM [10])	IC50 (HCT 116 TP53(-/-))	IC50 at 72 h [11]	Activity (CCRF-CEM [13])	IC50 (CCRF-CEM [14])	Activity (CCRF-CEM [15])	IC50 [17]	also measured
99%	101%	0.04 ×10⁻⁶ cm/s	79%	0.1 ×10⁻⁶ cm/s	95.8%	86%	C=C(C)[C@@H]1CC[C@]2(C(=O)O)CC[C@]3(C)[C@H](CC[C@@H]4[C@@]5(C)CC6=C(C7C(=O)N(c8ccccc8)C(=O)C7C=C6C(F)(F)F)C(C)(C)[C@@H]5CC[C@]43C)[C@@H]12 (stereo partly specified)	7.8 µM	0.1%	7.6 µM	28 µM	Active	20 µM	92.5%	12 µM	> 50 µM	Active	4.2 µM	0%	9.7 µM	Activity (CCRF-CEM [16]): Active; Activity (CCRF-CEM [18]): 2%; fraction unbound at 10 µM [19]: 0.273; Activity (CCRF-CEM [20]): 2.9%; Activity (CCRF-CEM [21]): 3.2%; Activity (CCRF-CEM [22]): 2.6%; IC50 (A549): 9.7 µM; IC50 (K562): 25 µM; Activity (CCRF-CEM [23]): 4.3%; Activity (CCRF-CEM [24]): 91.8%; remaining at 0.5 h [25]: 92.7%; Activity (CCRF-CEM [26]): 5.2%; recovery at 1 h, 10 µM [27]: 94.1%; remaining at 0.25 h [28]: 100%
91%	93.8%	1.73 ×10⁻⁶ cm/s	76%	4.46 ×10⁻⁶ cm/s	96.2%	75.8%	C=C(C)[C@@H]1CC[C@]2(C(=O)O)CC[C@]3(C)[C@H](CC[C@@H]4[C@@]5(C)Cc6c(C(F)(F)F)cc(C(=O)OC)c(C(=O)OC)c6C(C)(C)[C@@H]5CC[C@]43C)[C@@H]12	23 µM	0%	17 µM	> 50 µM	Active	> 50 µM	92.9%	13 µM	> 50 µM	Active	3.8 µM	0%	> 50 µM	remaining at 0.5 h [29]: 102%; Activity (CCRF-CEM [30]): Active; Activity (CCRF-CEM [18]): 2.4%; fraction unbound at 10 µM [19]: 0.184; efflux ratio [31]: 6.95; Activity (CCRF-CEM [20]): 4.2%; Activity (CCRF-CEM [21]): 2.8%; Activity (CCRF-CEM [22]): 38.1%; IC50 (A549): 18 µM; IC50 (K562): 18 µM; Activity (CCRF-CEM [23]): 4.3%; efflux ratio [32]: 5.62; Activity (CCRF-CEM [24]): 87.3%; remaining at 0.5 h [25]: 96.7%; Activity (CCRF-CEM [26]): 8.5%; recovery at 1 h, 10 µM [27]: 71.2%; remaining at 0.25 h [28]: 103%
